We go through three compounds from ChEMBL document CHEMBL4257558, “Synthesis of dihydronaphthalene analogues inspired by combretastatin A-4 and their biological evaluation as anticancer agents” (Medchemcomm, 2018).

A short description of assay [1]: Inhibition of bovine brain tubulin polymerization preincubated for 15 mins followed by GTP addition and measured for 20 mins by spectrophotometric method. The arrangement: species or system Bos taurus. The essentials:
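Final mixture: 10 μM (1 mg/mL) bovine brain tubulin, 0.8 M monosodium glutamate pH 6.6, 4% DMSO, 0.4 mM GTP, varied compound concentrations. All components except GTP preincubated 15 min at 30 °C, chilled to 0 °C, GTP added, then jumped to 30 °C.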

The species entered for assay [2] is Bos taurus. Briefly: Inhibition of [3H]colchicine binding to calf brain tubulin at 1 uM incubated for 10 mins by scintillation counting method relative to control. The essentials: (§1)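 Tubulin at 1.0 μM with 5.0 μM [3H]colchicine, 5% (v/v) DMSO and test compound at 1.0 or 5.0 μM. Binding-stabilizing buffer: 1.0 M monosodium glutamate (pH 6.6), 0.5 mg mL–1 BSA, 0.1 M glucose-1-phosphate, 1.0 mM MgCl2, 1.0 mM GTP. Incubated 10 min at 37 °C, stopped with ice-cold water, trapped on DEAE-cellulose filters and scintillation-counted. Counts corrected for filter binding without tubulin; percent inhibition versus no-inhibitor samples.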

The species named for assay [3] is Bos taurus. In words: Inhibition of [3H]colchicine binding to calf brain tubulin at 5 uM incubated for 10 mins by scintillation counting method relative to control. The essentials: as §1
For a further assay, the system named is NCI-H460. In words: Growth inhibition of human NCI-H460 cells after 48 hrs by SRB assay. The conditions noted are these: NCI-H460, 48 h. Format: functional. The essentials: (§2)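 Cells plated at 7000–8000 per well in DMEM with 5% FBS/1% gentamicin, grown 24 h at 37 °C, 5% CO2. Compounds from 10 mg/mL DMSO stock added as serial dilutions; doxorubicin and paclitaxel as positive controls.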

The next assay concerns DU-145. In words: Growth inhibition of human DU145 cells after 48 hrs by SRB assay. The conditions noted are these: DU-145, 48 h. The format is functional. The essentials: as §2
In the next assay the test system is SK-OV-3. In words: Growth inhibition of human SKOV3 cells after 48 hrs by SRB assay. Conditions: SK-OV-3, 48 h. Format: functional. In outline: as §2
The subject of assay [4] is MDA-MB-231. In words: Vascular disrupting activity in luciferase expressing human MDA-MB-231 cells xenografted in BALB/c SCID mouse at 200 mg/kg, ip at 4 hrs by bioluminescence imaging method relative to control. Format: functional. In outline:
(§3)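 Orthotopic tumors from 1 × 10^6 MDA-MB-231-luc cells in PBS/50% Matrigel injected into left upper mammary fat pad of BALB/c SCID mice. Dynamic BLI over 30 min after luciferin injection at baseline, then 4 and 24 h after IP dosing in saline (200 mg/kg in the mouse shown), with fresh luciferin each time; signal reduction expressed versus baseline.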

Assay [5] relates to MDA-MB-231. In words: Vascular disrupting activity in luciferase expressing human MDA-MB-231 cells xenografted in BALB/c SCID mouse at 200 mg/kg, ip at 24 hrs by bioluminescence imaging method relative to control. Format: functional. The essentials: as §3
A further assay has as its system A549. In words: Vascular disrupting activity in human A549 cells xenografted in T-cell deficient athymic homozygous nude rat assessed as reduction of blood flow at 15 mg/kg, ip after 2 hrs by color doppler ultrasound imaging method. The format is functional, organism-based. The essentials: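 Nude rat bearing subcutaneous leg A549 tumor (3 × 10^6 cells in serum-free medium with 50% Matrigel; tumor about 0.5 cm3). Under isoflurane, color-Doppler ultrasound performed before and 2 h after 15 mg/kg IP in 500 μl saline; tumor blood perfusion compared with baseline.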

The structures appear in SMILES notation. Active and inactive are the calls of the source. The rule behind the calls is not given here.

The compound `COc1ccc2c(c1O)CCC=C2C(=O)c1cc(OC)c(OC)c(OC)c1` showed an IC50 in assay [1] of 1200 nM. The inhibition came to 81% in the assay listed under Bos taurus [2] and 98% in the assay filed under Bos taurus [3]. For the same compound, the 50% growth inhibitory concentration (GI50) in the assay with NCI-H460 worked out at 21.6 nM; in the assay on DU-145, 7.3 nM; with SK-OV-3, 6.22 nM.

`COc1cc(C(=O)C2=CCCc3c2ccc(OC)c3OP(=O)([O-])[O-])cc(OC)c1OC.[Na+].[Na+]` showed an IC50 in [1] of over 20000 nM. The GI50 in the assay on NCI-H460 came to 52.4 nM; in the assay with DU-145 it was 12.6 nM; with SK-OV-3, 12.9 nM. For the same compound, the Activity in the assay on MDA-MB-231 [4] was 99%; with MDA-MB-231 [5] it was 81%.

`COc1cc(C2=CCCc3c2ccc(OC)c3OP(=O)(O)O)cc(OC)c1OC` yielded an IC50 in [1] of over 20000 nM. In addition, the GI50 with NCI-H460 turned out to be 3.73 nM; in the assay with DU-145, 3.27 nM; in the assay on SK-OV-3, 1.9 nM. Also, the result in the assay with A549 was Active.
